Screening results: PubChem, several laboratories
NR2E3 ag-1 = activates human NR2E3 receptor; Q9Y5X4; CHO-S Gal4-NCOR/VP16-NR2E3 two-hybrid, luciferase; inhibition of corepressor binding, % at 3.98 µM; 360,000 compounds, 0.35% hits;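 active means inhibition above the mean of all tested compounds plus 3 SD, cut at about 70% in these data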;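 further: higher means lower luciferase signal from less NR2E3 corepressor binding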
PG9 binder = PG9 antibody binding by small molecule. TR-FRET gp120-PG9 antibody binding. inhibition, % at 6.7 µM. 360,000 compounds, 0.43% hits. AID 624416; in the data active means inhibition above about 8.5%
NR2E3 ag-2 = NR2E3 (human) agonism; Q9Y5X4; GST-NR2E3/biotin-RetCOR TR-FRET, 1536-well; inhibition of corepressor binding, % at 4.78 µM; 320,000 compounds, 0.12% hits; AID 2300;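 active means percent inhibition above the cutoff of mean plus 3 SD of all tested compounds, set per screening campaign, cut at about 20% in these data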
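Material: NR2E3–RetCOR corepressor complex / Amount: 1.35 nM GST-NR2E3 / Medium: Tris pH 7.5 / Compound: single nominal compound dose of 4.8 µM / Incubation: 5 h at 4 °C / Technique: TR-FRET, Eu(K)-anti-GST donor, streptavidin-D2 acceptor, ex 340, em 617/671 nm / Read-out basis: percent loss of FRET ratio relative to control wells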
Rev-erbA mod = modulators of human Rev-erb alpha DNA binding; P20393; Rev-erbα–FITC-DNA binding, fluorescence polarization, 90 min; activity, % at 10 µM; 370,000 compounds, 0.79% hits; AID 1259318;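 active means activity above about 14%, limit read from the data; passing the limit was not always enough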
Target sequence (P20393 whole entry, looked up): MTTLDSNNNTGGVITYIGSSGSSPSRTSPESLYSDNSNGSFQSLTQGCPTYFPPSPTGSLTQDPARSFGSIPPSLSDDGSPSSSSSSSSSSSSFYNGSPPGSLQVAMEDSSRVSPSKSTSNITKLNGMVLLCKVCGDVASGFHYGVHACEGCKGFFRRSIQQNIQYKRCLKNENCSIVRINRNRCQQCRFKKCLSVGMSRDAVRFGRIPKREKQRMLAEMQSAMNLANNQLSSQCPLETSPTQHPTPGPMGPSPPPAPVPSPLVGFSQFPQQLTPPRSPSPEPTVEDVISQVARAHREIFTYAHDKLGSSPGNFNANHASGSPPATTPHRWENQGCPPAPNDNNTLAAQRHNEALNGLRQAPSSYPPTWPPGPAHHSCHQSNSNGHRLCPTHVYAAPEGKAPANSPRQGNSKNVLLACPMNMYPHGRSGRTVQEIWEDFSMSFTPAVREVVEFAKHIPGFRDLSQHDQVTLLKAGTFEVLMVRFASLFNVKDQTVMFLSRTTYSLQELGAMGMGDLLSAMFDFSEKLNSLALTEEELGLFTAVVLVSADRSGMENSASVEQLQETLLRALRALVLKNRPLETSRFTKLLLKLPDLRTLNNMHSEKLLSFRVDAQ
PG9 bind confirm = confirmation of small molecules binding HIV-1 gp120 antibody PG9. shares compounds with PG9 binder. TR-FRET PG9 antibody binding, biochemical. inhibition, % at 6.7 µM. 1,500 compounds, 90% hits. AID 651571; in the data active means inhibition above about 9%
PGV04 Ab binding = binds control antibody PGV04 in PG9 binder counter-screen; shares compounds with PG9 binder; inhibition, % at 6.7 µM; 1,500 compounds, 95% hits; TR-FRET PGV04 antibody-gp120 binding, biochemical; AID 651604; in the data active means inhibition above about 9.5%
Rev-erbA confirm = confirmation of modulators of human Rev-erb alpha DNA binding; shares compounds with Rev-erbA mod; Rev-erb alpha FITC-DNA binding, fluorescence polarization, 90 min; activation, % at 25 µM; 3,000 compounds, 61% hits; AID 1259319;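 active means activation at or above a set limit, or at least 3 SD above the negative control mean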
RORg DNA counter = RORgamma DNA-binding activity, dose-response counter-screen. IC50, µM. shares compounds with Rev-erbA mod. purified RORgamma protein-FITC-DNA binding, fluorescence polarization. 910 compounds, 8% hits. AID 1259320;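 active means Compounds whose fitted half-maximal concentration for disrupting protein-DNA binding is below 10 micromolar; the record names Rev-erb in its text, so the target is in doubt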
A number is an active result; 0 = inactive; - = no result shown. The list is not random: actives were taken first. Their share in the collection is about 1.4%.

SMILES | NR2E3 ag-1 | PG9 binder | NR2E3 ag-2 | Rev-erbA mod | PG9 bind confirm | PGV04 Ab binding | Rev-erbA confirm | RORg DNA counter
CC(=O)[C@H]1CCC2C3CC=C4C[C@@H](O)CC[C@]4(C)C3CC[C@@]21C (some centres undefined) | 0 | 0 | - | 0 | - | - | - | -
COc1cc2cc(Br)cc(Br)c2nc1C | 0 | 47.5 | 0 | 36.6 | 39.7 | 53.7 | 22.2 | -
CC(=O)c1cccc(NC(=O)CCc2nc3sc4c(c3c(=O)[nH]2)CCCC4)c1 | 0 | 13 | 0 | 23 | 11 | 24 | 18 | -
Cc1sc2nc(SC(C)C)nc(N)c2c1C | 0 | 10.6 | 0 | 48.5 | 8.8 | 13.4 | 40.7 | 0
Cc1ccc2nc(SCC(=O)Nc3ccc4sc(C)nc4c3)c(C#N)cc2c1 | 0 | 33.4 | 0 | 73.4 | 29.5 | 53.9 | 71.4 | 0
Cc1ccc2nc3c(cc(C(=O)NC4CCS(=O)(=O)C4)n3Cc3ccccc3)c(=O)n2c1 (centres undefined) | 0 | 22.8 | 0 | 25.8 | 19.5 | 30.8 | 0 | -
CCOC(=O)c1sc(=NC(=O)c2ccc(F)cc2)n(C)c1C | 0 | 0 | 0 | 0 | - | - | - | -
CCOC(=O)c1sc(NC(=O)CN(CC)CC)c(C(=O)OCC)c1C | 0 | 17 | 0 | 43 | 0 | 0 | 0 | -
Cc1ccccc1NC(=O)c1c(C)[nH]c(=S)c(C#N)c1-c1ccc(Cl)cc1 | 0 | 0 | 0 | 0 | - | - | - | -
CCc1cc2cc(C)ccc2nc1SCC(=O)Nc1cc(C)on1 | 0 | 14.1 | 0 | 16.8 | 11.3 | 31.1 | 25.8 | -
NCCOc1ccccc1-c1ccccc1 | 0 | 0 | 0 | 0 | - | - | - | -
CN(Cc1ccccc1)CC(O)COc1ccc(CNCCOc2cccnc2)cc1 (centres undefined) | 0 | 0 | 0 | 0 | - | - | - | -
O=C(CNC(=O)c1sc2ccccc2c1Cl)NCc1cccc(C(F)(F)F)c1 | 0 | 15.4 | 0 | 31.1 | 17.3 | 19.1 | 17.3 | -
COc1cc2cc(C#N)c(SCC(=O)Nc3cc(C)on3)nc2cc1OC | 0 | 46.4 | 0 | 113.0 | 48.9 | 68.8 | 75.1 | 0
CCC(C)Nc1nc2c(c(=O)n(C)c(=O)n2C)n1Cc1ccc(Cl)cc1 (centres undefined) | 0 | 0 | 0 | 0 | - | - | - | -
Cc1cc(C)c2nc(SCC(=O)Nc3cc(C)on3)c(C#N)cc2c1 | 0 | 28.4 | 0 | 103.5 | 51.7 | 75.2 | 67.6 | 0
O=S(=O)([N-]c1nc2ccccc2nc1-n1cc[n+](Cc2ccccc2)c1)c1ccc(Cl)cc1 | 0 | 42.0 | 0 | 42.3 | 41.2 | 57.7 | 0 | -
COC(=O)Cn1c(=NC(=O)c2ccc(OC)c(OC)c2)sc2cc(OC)ccc21 | 0 | 32.8 | 0 | 64.0 | 60.7 | 75.0 | 31.4 | 0
Oc1ccc(Br)cc1C1Nc2ccccc2S1 (centres undefined) | 0 | 24.8 | 0 | 151.7 | 20.6 | 43.6 | 88.6 | 0
O=C(COc1ncnc2ccc(Br)cc12)NCc1ccc2c(c1)OCO2 | 0 | 40.5 | 0 | 57.8 | 40.0 | 59.4 | 50.5 | 0
CCOC(=O)c1c(NC(=O)C2c3ccccc3Oc3ccccc32)sc(C(N)=O)c1C | 0 | 33 | 0 | 41 | 28 | 41 | 26 | -
O=C(c1cc2nc(-c3ccco3)cc(C(F)(F)F)n2n1)N1CCCCCC1 | 0 | 0 | 0 | 0 | - | - | - | -
CC(=O)c1nn(-c2ccccc2)cc1C(=O)c1cccc(Br)c1 | 0 | 0 | 0 | 0 | - | - | - | -
Cc1cc(NC(=O)CSc2nc3c(c(-c4cccnc4)c2C#N)CCC3)no1 | 0 | 20.5 | 0 | 40.7 | 31.8 | 65.9 | 38.7 | -
Cc1nn(C)c(C)c1S(=O)(=O)N(CC(=O)NCCN1CCOCC1)c1ccc(C(C)C)cc1 | 0 | 0 | 0 | 0 | - | - | - | -
SMILES | NR2E3 ag-1 | PG9 binder | NR2E3 ag-2 | Rev-erbA mod | PG9 bind confirm | PGV04 Ab binding | Rev-erbA confirm | RORg DNA counter
Cc1cc(-n2c(SCC(=O)Nc3ccc(Br)cc3)nc3n[nH]c(C)c3c2=N)ccc1Cl | 0 | 24 | 0 | 37 | 21 | 29 | 22 | -
Cc1ccc(NC(=O)C(c2ccccc2)N2CCN(CC(=O)NC3CC3)CC2)cc1 (centres undefined) | 0 | 0 | 0 | 0 | - | - | - | -
Cc1cc(-n2c(SCC(=O)Nc3ccc(F)c(F)c3)nc3n[nH]c(C)c3c2=N)ccc1Cl | 0 | 21 | 0 | 51 | 0 | 0 | 27 | -
COC(=O)CSc1nc(C)c(C(=O)Nc2ccccc2C)c(-c2ccc(Cl)cc2)c1C#N | 0 | 9.1 | 0 | 26.1 | 0 | 16.3 | 0 | -
COc1cc(-c2ccc3c(=O)c4ccccc4sc3c2)cc(OC)c1OC | 0 | 17 | - | 76 | 20 | 31 | 49 | 0
CCN(CC)c1ccc(C(=O)NNC(=O)CCNC(=O)c2ccccc2)cc1 | 0 | 0 | 0 | 0 | - | - | - | -
Cc1cccc(CCNC(=O)c2cccc(NC3=NC4CS(=O)(=O)CC4S3)c2)c1 (centres undefined) | 0 | 0 | 0 | 0 | - | - | - | -
CC1(c2nnnn2Cc2ccccc2)CCC(=O)N1CCc1ccc(O)cc1 (centres undefined) | 0 | 0 | - | 0 | - | - | - | -
CCOc1ccc(NC(=O)Nc2ccc3nsnc3c2)cc1 | 0 | 0 | 0 | 0 | - | - | - | -
COc1cc(NC(=O)CCn2c(=S)[nH]c3ccccc3c2=O)cc(OC)c1OC | 0 | 81.3 | - | 26.7 | 78.9 | 81.0 | 35.7 | 0
COc1ccccc1N(C)S(=O)(=O)c1ccc(C(=O)Nc2nc(C)c(C(C)=O)s2)cc1 | 0 | 39.6 | 0 | 103.6 | 41.2 | 60.9 | 87.3 | 0
COC(=O)c1c(-c2ccc(F)cc2)csc1NC(=O)c1ccco1 | 0 | 11.6 | 0 | 26.8 | 18.2 | 25.4 | 0 | -
Cc1ccc(S(=O)(=O)N2CCOCC2)cc1C(=O)N(C)CCOc1ccc(Cl)cc1 | 0 | - | 0 | 0 | - | - | - | -
Clc1ccc2nc(N3CCNCC3)nc(-c3ccccc3)c2c1 | 0 | 0 | 0 | 0 | - | - | - | -
COc1cc(Nc2cccc[n+]2C)cc(OC)c1OC | 0 | 0 | 0 | 0 | - | - | - | -
CN(C(=S)Nc1ccc(Oc2ccccc2)cc1)C1CCCCC1 | 0 | 0 | 0 | 0 | - | - | - | -
O=C1CCCc2ccc3ccccc3c21 | 0 | 0 | - | 0 | - | - | - | -
COc1ccc(/C=C(\C#N)C(=O)Nc2cc(S(=O)(=O)N3CCCCC3)ccc2N2CCCCC2)cc1 | 0 | 0 | 0 | 0 | - | - | - | -
CC(C)c1ccc(-c2cc(C(=O)N3CCOCC3)c3cc(Br)ccc3n2)cc1 | 0 | 17 | 0 | 63 | 30 | 36 | 28 | -
O=C(Cc1ccc(Cl)cc1Cl)Nc1ccncc1 | 0 | 0 | 0 | 0 | - | - | - | -
Cc1cc(C)c(NC(=O)CSc2nc3ncc(Br)cc3[nH]2)c(C)c1 | 0 | 39 | 0 | 124 | 41 | 65 | 99 | 0
N#CCOC(=O)[C@H](Cc1ccccc1)N1C(=O)c2ccccc2C1=O | 0 | 0 | 0 | 0 | - | - | - | -
Cn1c(SCC(=O)NCc2ccc3c(c2)OCO3)ncc(C(=O)Nc2ccc(F)cc2)c1=O | 0 | 21.4 | 0 | 39.7 | 16.1 | 18.4 | 50.9 | 0
